The values that follow come from ChEMBL document CHEMBL3045217, “Factors affecting the synergy of thiabendazole, sodium bicarbonate, and heat to control postharvest green mold of citrus fruit” (J Agric Food Chem, 2008).

Each structure is given as a SMILES string.

Data set [1] deals with Penicillium digitatum. The data set is described as follows: Fungicidal activity against TBZ-resistant Penicillium digitatum infected Nova mandarins assessed as postharvest green mold incidence at 600 mg/L treated for 1 min at 20 degC at 20 hr after fungal conidial inoculation measured after 5 days of storage at 20 degC in presence of 0.5% SBC (water Rvb = 86.7%). The format is functional.

The subject of data set [2] is Fruit. The data set can be described thus: Drug residues in Citrus sinensis cvs. Valencia late (Valencia oranges) at 400 mg/L treated for 1 min at 40 degC postharvest measured after 20 days of storage at 17 degC in presence of 1% SBC by GC analysis. The format is ADME. A digest of the protocol: (§1)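 'Valencia' oranges were dipped 1 min in TBZ at 600 mg/L (20 °C, ±0.5, 1 or 2% wt/vol SBC), 400 mg/L (40 °C, ±SBC) or 200 mg/L (50 °C, alone), then air-dried. They were sampled at 0, 10 and 20 days at 17 °C. Peel of five fruit was frozen, and 5 g of homogenate was extracted with ethyl acetate/hexane (1/1) plus NaCl. The extract was dried under N2, taken up in acetone and analysed by GC. Results are mg/kg on a whole-fruit basis.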

Data set [3] relates to Penicillium digitatum. The data set is described as follows: Fungicidal activity against TBZ-sensitive Penicillium digitatum infected Valencia oranges assessed as postharvest green mold incidence at 600 mg/L treated for 1 min at 20 degC at 20 hr after fungal conidial inoculation measured after 7 days of storage at 20 degC in presence of 1% SBC (water Rvb = 30.8%). The format is functional. In a few lines: (§2)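 Fruit were surface-disinfected in 1 g/L hypochlorite for 30 s, rinsed, dried, then wounded twice equatorially (2 mm × 2 mm rod). Inoculation was a 1 min dip in P. digitatum conidia, 1 × 10^5 conidia/mL final. Fruit were held 20 h at 20 °C and 90% RH, dipped 1 min (SBC wt/vol), and air-dried. Storage was 20 °C, 90% RH. Decay incidence (% fruit with lesions) was scored at 5 d for mandarins and 7 d for oranges. Three replicates of 40 fruit were used; arcsin-transformed data were compared by LSD, p ≤ 0.05.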

The subject of data set [4] is Fruit surface. The data set can be described thus: Drug residues on Citrus sinensis cvs. Salustiana (Salustiana oranges) fruit surface at 600 mg/L treated for 3 min at 50 degC postharvest measured after overnight incubation at 17 degC by GC analysis. The settings on record: 0.05 h. The format is ADME. In a few lines:
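'Salustiana' oranges were washed with water and air-dried. They were dipped 1 or 3 min in TBZ 600 mg/L at 20 or 50 °C, or 1 min in TBZ 600 mg/L plus 2% SBC at 20 °C, then dried overnight at 17 °C in the dark. Surface residue was taken by water extraction and wax residue by chloroform extraction. Inner residue was measured in fruit after both extractions. Extracts were dried under N2, taken up in acetone and analysed by GC. Values are mg/kg on a whole-fruit basis.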

The test system of data set [5] is Penicillium digitatum. The data set is described as follows: Fungicidal activity against Penicillium digitatum infected Valenica oranges assessed as fruit weight loss at 400 mg/L treated for 1 min at 40 degC postharvest at 20 hr after fungal conidial inoculation measured after 21 days of storage at 17 degC in presence of 2% SBC (water Rvb = 13.47%). The format is functional.

In data set [6] the test system is Penicillium digitatum. The data set is described as follows: Fungicidal activity against TBZ-sensitive Penicillium digitatum infected Nova mandarins assessed as postharvest green mold incidence at 400 mg/L treated for 1 min at 40 degC at 20 hr after fungal conidial inoculation measured after 5 days of storage at 20 degC in presence of 0.5% SBC (water Rvb = 100%). The format is functional. In a few lines: as §2

The subject of data set [7] is Penicillium digitatum. The data set can be described thus: Fungicidal activity against TBZ-resistant Penicillium digitatum infected Valencia oranges assessed as postharvest green mold incidence at 400 mg/L treated for 1 min at 40 degC at 20 hr after fungal conidial inoculation measured after 7 days of storage at 20 degC in presence of 0.5% SBC (water Rvb = 81.7%). The format is functional.

For data set [8], the system named is Penicillium digitatum. The data set is described as follows: Fungicidal activity against Penicillium digitatum infected Valenica oranges assessed as fruit weight loss at 400 mg/L treated for 1 min at 40 degC postharvest at 20 hr after fungal conidial inoculation measured after 7 days of storage at 17 degC in presence of 1% SBC (water Rvb = 4.49%). The format is functional.

In data set [9] the test system is Penicillium digitatum. The data set is described as follows: Fungicidal activity against TBZ-sensitive Penicillium digitatum infected Nova mandarins assessed as postharvest green mold incidence at 600 mg/L treated for 1 min at 20 degC at 20 hr after fungal conidial inoculation measured after 5 days of storage at 20 degC in presence of 0.5% SBC (water Rvb = 100%). The format is functional. In a few lines:
as §2

Data set [10] has as its system Fruit. The data set can be described thus: Drug residues in Citrus sinensis cvs. Valencia late (Valencia oranges) at 600 mg/L treated for 1 min at 20 degC postharvest measured after 10 days of storage at 17 degC in presence of 0.5% SBC by GC analysis. The format is ADME. In a few lines:
as §1

The subject of data set [11] is Penicillium digitatum. The data set can be described thus: Fungicidal activity against Penicillium digitatum infected Valenica oranges assessed as fruit weight loss at 600 mg/L treated for 1 min at 20 degC postharvest at 20 hr after fungal conidial inoculation measured after 14 days of storage at 17 degC in presence of 1% SBC (water Rvb = 7.65%). The format is functional.

Data set [12] has as its system Penicillium digitatum. The data set can be described thus: Fungicidal activity against TBZ-resistant Penicillium digitatum infected Nova mandarins assessed as postharvest green mold incidence at 400 mg/L treated for 1 min at 40 degC at 20 hr after fungal conidial inoculation measured after 5 days of storage at 20 degC in presence of 0.5% SBC (water Rvb = 83.3%). The format is functional.

Take `c1ccc2[nH]c(-c3cscn3)nc2c1` [THIABENDAZOLE]: the Activity in [1] amounted to 93.3%; in [3], 9.2%; in data set [5], 13.98%; in data set [6], 0%; in data set [7], 14.2%; in data set [8], 3.98%. Besides, the Activity in data set [9] turned out to be 0%; in [11], 8.47%; in [12], 70%. Also, the Drug uptake in data set [2] worked out at 0.71 mg/kg; in data set [4], 0.69 mg/kg; in data set [10], 1.4 mg/kg.
